We go through twelve compounds from article PMC3272422 (Molecular cancer therapeutics, 2011).

Read-outs that look alike come from different tables or passages of the source.

Broadly, the IC50 is the concentration needed to halve the response being measured.

One data set deals with MDA-MB-468 cells. Put plainly: Toxicity in MDA-MB-468 cells, MTT assay. The data set is classed as cell-based. A general note: Tetrazolium dyes change colour on reduction, which living cells bring about.
The next data set has as its system BT474 cells. Put plainly: CB1954 toxicity in BT474 cells. Particulars: Homo sapiens. It counts as cell-based.
The subject of the next data set is K562 cells. As to the kind of experiment: 96 hour toxicity, XTT assay. It counts as cell-based. Particulars: read-out: 96 hour Toxicity in Cells IC50, K562.
Data set [1] concerns NFκB transcriptional activity in MDA-MB-468 cells. Put plainly: NFκB dual luciferase reporter assay. The data set is classed as cell-based. The method in brief: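 MDA-MB-468 cells (7×10^5 per 6 cm plate, 24 h attachment) were transfected with 1 µg/plate Cignal NFκB reporter (6× NFκB element-driven firefly, CMV-Renilla) using Oligofectamine in opti-MEM for 5 h at 37 °C. They were then re-fed with RPMI/10% FCS and reseeded into 96-well plates. Cells were pretreated for 1 h with 100 µM NRH and/or 20 ng/mL TNFα, then given test compound (DMSO ≤0.5% final) for 18 h. Passive lysis, dual-luciferase read-out.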
A general note: In a reporter assay the amount or activity of a reporter protein is the signal.

In data set [2] the test system is NFκB in Renal Carcinoma cells. Particulars: cited from earlier work.
Another data set has as its target T1, Recombinant human NQO2 (Homo sapiens, UniProt P16083).
T1 sequence (P16083 1-231): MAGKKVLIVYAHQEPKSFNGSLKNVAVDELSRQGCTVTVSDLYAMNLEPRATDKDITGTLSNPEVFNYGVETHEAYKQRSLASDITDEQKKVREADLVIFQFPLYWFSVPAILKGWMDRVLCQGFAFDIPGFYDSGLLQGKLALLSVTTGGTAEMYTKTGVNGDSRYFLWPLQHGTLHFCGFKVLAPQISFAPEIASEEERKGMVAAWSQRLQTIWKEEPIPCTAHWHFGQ
As to the kind of experiment: Inhibition of recombinant NQO2 enzymatic activity. It counts as biochemical. The conditions noted are these: for IC50: 200 μM NRH, DCPIP; for ΔGexp, experimentally determined binding affinity: derived from IC50 by the Cheng-Prusoff equation.

Another data set concerns Recombinant human NQO1. The conditions noted are these: previously reported; cited from earlier work.
The mark [3] stands for this setting: Homo sapiens, MDA-MB-468, read-out: 3hr toxicity (IC50) Inhibitor alone.
The mark [4] stands for this setting: IC50 + BSA, presence of 2 μM BSA.
The mark [5] stands for this setting: read-out: IC50 + BSA, presence of 2 μM BSA.
Where [6] appears, read: read-out: IC50 – BSA, absence of BSA.
The mark [7] stands for this setting: read-out: 96 hour Toxicity in Cells IC50, MDA-MB-468, 96 hour exposure.

With `NC(=O)c1cc(N2CC2)c([N+](=O)[O-])cc1[N+](=O)[O-]` [CB1954, 5-(-aziridin-1-yl)-2,4-dinitrobenzamide, reference compound], the “proliferation of MDA-MB-468 cells” value in the data set on MDA-MB-468 cells (100μM CB1954 plus 100μM NRH, 3 hours) is reported as “about 25%”. Besides, the IC50 in the data set on MDA-MB-468 cells (Homo sapiens, MDA-MB-468, 3 h, read-out: IC50 of CB1954 alone) was above 1000 µM; with BT474 cells (BT-474, read-out: IC50 of CB1954, absence of NRH), above 1000 µM; in the data set on BT474 cells (BT-474, read-out: IC50 of CB1954, presence of 100μM NRH) it was 1000 µM.

As for `Cc1ccc(NC(=O)c2ccc(CN3CCN(C)CC3)cc2)cc1Nc1nccc(-c2cccnc2)n1` [Imatinib, reference compound], the IC50 in the data set with K562 cells (Homo sapiens, K562, 96 h) turned out to be 0.68 ± 0.51 µM.

As for `NC(=O)C1=CN([C@@H]2O[C@H](CO)[C@@H](O)[C@H]2O)C=CC1` [NRH, N-ribosyl nicotinamide, reference compound], the “toxicity of NRH itself” value with MDA-MB-468 cells (1μM to 1mM NRH) was “no toxicity”. Also, the “NFκB activity (luciferase)” value in data set [1] (100μM NRH, without TNFα) was “stimulates NFκB activity”.

`Nc1c2ccccc2nc2ccccc12` [NSC13000, 9-aminoacridine]: the IC50 in the data set with K562 cells (Homo sapiens, K562, 96 h) came out at 1 ± 1.4 µM; in the data set with MDA-MB-468 cells (setting [3]), 23 ± 5.1 µM. Moreover, in data set [1] (0.1μM NSC13000, cells with or without 100μM NRH), the “NFκB transcriptional (luciferase) activity” value is “reduces the luciferase activity”. Moreover, the “basal and induced activity of NFκB” value in data set [2] was “effectively suppressed”.

In the case of `CCN(CC)CCCC(C)Nc1c2ccc(Cl)cc2nc2ccc(OC)cc12` (stereo not drawn) [NSC14229, Quinacrine], the IC50 is 8.5 ± 1.6 µM at Recombinant human NQO2 (setting [4]); 0.2 ± 0.05 µM at Recombinant human NQO2 (IC50 – BSA, absence of BSA); 4 ± 3.6 µM with K562 cells (Homo sapiens, K562, 96 h). The “ΔGexp, experimentally determined binding affinity” value (“ΔGexp, experimentally” for short) at Recombinant human NQO2 is -9.197 kcal/mol. For the same compound, the “basal and induced activity of NFκB” value in data set [2] is on record as “effectively suppressed”.

Turning to `Cc1c2ccncc2c(C)c2c1[nH]c1ccccc12` [NSC71795], the “ΔGexp, experimentally” value at Recombinant human NQO2 is -10.07 kcal/mol. The IC50 at Recombinant human NQO2 (setting [5]) worked out at 0.24 ± 0.09 µM; on Recombinant human NQO2 (setting [6]), 0.05 ± 0.01 µM; in the data set with K562 cells (96 hour exposure), 0.73 ± 0.6 µM; with MDA-MB-468 cells (setting [7]), 0.27 ± 0.2 µM.

On to `Cc1c2cnccc2c(C)c2c1c1ccccc1n2CCNCc1ccccc1` [NSC164016], for which the “ΔGexp, experimentally” value at Recombinant human NQO2 is -10.74 kcal/mol. Moreover, the IC50 on Recombinant human NQO2 (setting [5]) amounted to 3 ± 1.21 µM; on Recombinant human NQO2 (setting [6]) it was 0.02 ± 0.01 µM; in the data set with K562 cells (96 hour exposure), 0.7 ± 0.29 µM; with MDA-MB-468 cells (setting [7]), 0.43 ± 0.24 µM.

Turning to `N=C(N)c1ccc(-c2ccc(-c3ccc(C(=N)N)cc3)o2)cc1` [NSC305831], the IC50 at Recombinant human NQO2 (setting [4]) was found to be 2.8 ± 0.61 µM; with K562 cells (Homo sapiens, K562, 96 h), 27 ± 35 µM; in the data set on MDA-MB-468 cells (setting [3]) it was 114 ± 52 µM. The “ΔGexp, experimentally” value on Recombinant human NQO2 is -8.513 kcal/mol.

Take `Cc1c(-c2ccc(C(=N)N)cc2)oc(-c2ccc(C(=N)N)cc2)c1C` [NSC305836]: the “ΔGexp, experimentally” value at Recombinant human NQO2 was -10.07 kcal/mol. Besides, the IC50 was determined as 0.2 ± 0.09 µM on Recombinant human NQO2 (setting [5]), 0.05 ± 0.01 µM at Recombinant human NQO2 (setting [6]), 5.5 ± 3.6 µM with K562 cells (96 hour exposure) and 3.9 ± 2.5 µM with MDA-MB-468 cells (setting [7]).

For the compound `Nc1cc2c(cc1[N+](=O)[O-])[nH]c1c(-c3ccccc3)nccc12` [NSC620318], at Recombinant human NQO2, the “ΔGexp, experimentally” value is -9.197 kcal/mol. In addition, the half-inhibitory concentration (IC50) was found to be 4.1 ± 1.05 µM at Recombinant human NQO2 (setting [5]), 0.2 ± 0.01 µM at Recombinant human NQO2 (setting [6]), 35 ± 33 µM in the data set on K562 cells (96 hour exposure) and 22 ± 9.1 µM with MDA-MB-468 cells (setting [7]).

In the case of `O=C1c2c(c3c4ccccc4[nH]c3c3[nH]c4ccccc4c23)C(=O)N1Cc1ccccc1` [NSC628440], on Recombinant human NQO2, the “ΔGexp, experimentally” value is -8.485 kcal/mol. The IC50 at Recombinant human NQO2 (setting [5]) worked out at 9.8 ± 0.92 µM; at Recombinant human NQO2 (setting [6]) it was 0.66 ± 0.08 µM; in the data set with K562 cells (96 hour exposure), 0.75 ± 0.76 µM; in the data set on MDA-MB-468 cells (setting [7]), 4 ± 0.021 µM. Also, the “inhibition of NQO1” value in the data set on Recombinant human NQO1 is “relatively weak inhibitor”.

In the case of `Oc1ccc(/C=C/c2cc(O)cc(O)c2)cc1` [Resveratrol, reference compound], the IC50 in the data set with K562 cells (Homo sapiens, K562, 96 h) is 72 ± 5.1 µM; with MDA-MB-468 cells (setting [3]), above 100 µM.
